Measurements reported in ChEMBL document CHEMBL4706590, “Design and characterization of cereblon-mediated androgen receptor proteolysis-targeting chimeras” (Eur J Med Chem, 2020).
Calls of active or inactive are those of the source. The calls are words filed in the database; no cut-off is given here.

What was measured:
[1] = molecular target: T1, Protein cereblon/Androgen receptor (Homo sapiens, UniProt P10275+Q96SW2); experiment: Protac activity at CRBN/AR in human LNCaP cells assessed as AR degradation at 10 uM by Western blotting analysis relative to control; format: cell-based
Method in brief: (§1)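 LNCaP (IMDM) or 22RV1 (RPMI 1640) cells with 10% FBS at 37 °C, 5% CO2, treated with DMSO vehicle as control. Cells lysed in RIPA buffer (50 mM Tris-HCl pH 7.5, 150 mM NaCl, 1% Triton X-100, 0.1% SDS, 0.5% deoxycholate, protease inhibitors). Protein quantified by Bradford assay. Immunoblotted for AR with tubulin as loading control, HRP chemiluminescence detection.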
Target sequence in this assay (P10275 whole entry, looked up): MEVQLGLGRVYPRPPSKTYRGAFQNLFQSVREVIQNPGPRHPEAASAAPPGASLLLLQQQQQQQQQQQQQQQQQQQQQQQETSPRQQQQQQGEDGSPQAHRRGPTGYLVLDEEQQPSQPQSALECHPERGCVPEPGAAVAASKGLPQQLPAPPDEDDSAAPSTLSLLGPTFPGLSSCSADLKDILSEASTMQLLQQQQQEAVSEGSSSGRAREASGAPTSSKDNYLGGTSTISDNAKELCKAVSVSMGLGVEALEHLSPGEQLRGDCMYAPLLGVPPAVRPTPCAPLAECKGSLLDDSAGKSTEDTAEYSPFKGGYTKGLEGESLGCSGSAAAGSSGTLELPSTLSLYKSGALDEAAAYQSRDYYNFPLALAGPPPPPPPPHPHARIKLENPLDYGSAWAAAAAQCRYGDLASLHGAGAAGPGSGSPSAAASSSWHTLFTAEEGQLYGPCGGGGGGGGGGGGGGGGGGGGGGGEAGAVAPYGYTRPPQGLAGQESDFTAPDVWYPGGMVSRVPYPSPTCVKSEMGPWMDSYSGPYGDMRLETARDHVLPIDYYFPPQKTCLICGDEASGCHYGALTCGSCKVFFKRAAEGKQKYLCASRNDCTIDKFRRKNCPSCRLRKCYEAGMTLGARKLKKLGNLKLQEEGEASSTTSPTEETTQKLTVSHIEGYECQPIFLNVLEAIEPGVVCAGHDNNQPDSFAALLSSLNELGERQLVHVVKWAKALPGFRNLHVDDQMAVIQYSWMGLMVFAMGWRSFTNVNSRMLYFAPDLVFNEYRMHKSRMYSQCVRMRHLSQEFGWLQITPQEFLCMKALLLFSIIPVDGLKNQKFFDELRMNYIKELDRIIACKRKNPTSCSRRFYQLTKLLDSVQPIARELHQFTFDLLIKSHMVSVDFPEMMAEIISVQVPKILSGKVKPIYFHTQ
Target sequence in this assay (Q96SW2 whole entry, looked up): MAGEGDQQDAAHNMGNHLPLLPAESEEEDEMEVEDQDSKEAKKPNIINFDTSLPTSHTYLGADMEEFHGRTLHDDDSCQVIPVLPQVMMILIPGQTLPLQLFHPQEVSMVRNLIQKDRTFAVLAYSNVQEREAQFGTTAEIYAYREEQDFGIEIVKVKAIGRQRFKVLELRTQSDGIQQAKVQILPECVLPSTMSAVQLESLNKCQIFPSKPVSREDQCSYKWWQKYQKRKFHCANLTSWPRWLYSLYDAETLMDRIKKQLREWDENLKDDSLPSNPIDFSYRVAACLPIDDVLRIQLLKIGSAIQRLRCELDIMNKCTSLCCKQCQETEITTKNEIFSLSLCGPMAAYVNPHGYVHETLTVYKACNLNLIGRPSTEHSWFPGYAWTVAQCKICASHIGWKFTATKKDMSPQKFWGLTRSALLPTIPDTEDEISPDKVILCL

[2] = molecular target: T1, Protein cereblon/Androgen receptor; experiment: Protac activity at CRBN/AR in human LNCaP cells assessed as AR degradation at 1 uM after 4 hrs by Western blotting analysis relative to control; format: cell-based; method in brief: as §1
Target sequence in this assay (P10275 whole entry, looked up): as the sequence (P10275 whole entry, looked up) above
Target sequence in this assay (Q96SW2 whole entry, looked up): as the sequence (Q96SW2 whole entry, looked up) above

[3] = molecular target: T1, Protein cereblon/Androgen receptor; experiment: Protac activity at CRBN/AR in human 22RV1 cells assessed as maximum degradation of AR at 1 uM by Western blotting analysis relative to control; format: cell-based; method in brief: as §1
Target sequence in this assay (P10275 whole entry, looked up): as the sequence (P10275 whole entry, looked up) above
Target sequence in this assay (Q96SW2 whole entry, looked up): as the sequence (Q96SW2 whole entry, looked up) above

[4] = molecular target: T1, Protein cereblon/Androgen receptor; experiment: Protac activity at CRBN/AR in human LNCaP cells assessed as AR degradation at 1 uM pretreated with protease inhibitor bortezomib by Western blotting analysis; format: cell-based; method in brief: as §1
Target sequence in this assay (P10275 whole entry, looked up): as the sequence (P10275 whole entry, looked up) above
Target sequence in this assay (Q96SW2 whole entry, looked up): as the sequence (Q96SW2 whole entry, looked up) above

[5] = AUCt in ICR mouse at 30 mg/kg, po by LC-MS/MS analysis; format: ADME, organism-based; parameters: dose 30 mg/kg; details: in vivo; for AUC(0-t): ICR
Method in brief: (§2)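 Male ICR mice, 7 weeks old. Single dose of 5 mg/kg IV or IP in 5% DMSO, 52% PEG400, 3% Tween 80 in water, or 30 mg/kg PO in 20% PEG400 and 3% Tween 80 in water. Retro-orbital blood sampled over time. Plasma protein-precipitated with acetonitrile (1:10) and analysed by LC-MS/MS. Parameters from noncompartmental analysis of mean data, n = 3.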

[6] = molecular target: T1, Protein cereblon/Androgen receptor; experiment: Protac activity at CRBN/AR in human LNCaP cells assessed as AR degradation at 1 uM pretreated with neddylation inhibitor MLN4924 by Western blotting analysis; format: cell-based; method in brief: as §1
Target sequence in this assay (P10275 whole entry, looked up): as the sequence (P10275 whole entry, looked up) above
Target sequence in this assay (Q96SW2 whole entry, looked up): as the sequence (Q96SW2 whole entry, looked up) above

[7] = AUCt in ICR mouse at 5 mg/kg, ip by LC-MS/MS analysis; format: ADME, organism-based; parameters: dose 5 mg/kg; details: in vivo; method in brief: as §2
[8] = molecular target: T1, Protein cereblon/Androgen receptor; experiment: Protac activity at CRBN/AR in human LNCaP cells assessed as maximum degradation of AR by Western blotting analysis relative to control; format: cell-based; details: time 24.0 hrs; method in brief: as §1
Target sequence in this assay (P10275 whole entry, looked up): as the sequence (P10275 whole entry, looked up) above
Target sequence in this assay (Q96SW2 whole entry, looked up): as the sequence (Q96SW2 whole entry, looked up) above

[9] = Cmax in ICR mouse at 5 mg/kg, ip by LC-MS/MS analysis; format: ADME, organism-based; parameters: route intraperitoneal, dose 5 mg/kg; details: in vivo; method in brief: as §2
[10] = AUCt in ICR mouse at 5 mg/kg, iv by LC-MS/MS analysis; format: ADME, organism-based; parameters: dose 5 mg/kg; details: in vivo; method in brief: as §2
[11] = Half life in ICR mouse at 5 mg/kg, ip by LC-MS/MS analysis; format: ADME, organism-based; details: in vivo; method in brief: as §2
VCaP [12] = experiment: Antiproliferative activity against human VCaP cells assessed as reduction in cell viability after 6 days by CellTiter-Glo assay; format: functional; details: 144 h, time 6 day
Method in brief: (§3)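 LNCaP seeded at 1.5 × 10³ and VCaP at 4 × 10³ cells per well in 96-well plates. Cells grown in IMDM with 10% FBS and antibiotic-antimycotic at 37 °C, 5% CO2, with DMSO as vehicle. IC50 from nonlinear regression of log(inhibitor) versus response.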

[13] = molecular target: T1, Protein cereblon/Androgen receptor; experiment: Protac activity at CRBN/AR in human LNCaP cells assessed as AR degradation at 1 uM by Western blotting analysis relative to control; format: cell-based; method in brief: as §1
[14] = Tmax in ICR mouse at 5 mg/kg, ip by LC-MS/MS analysis; format: ADME, organism-based; details: in vivo; method in brief: as §2
[15] = Metabolic stability in mouse liver microsomes assessed as compound remaining at 1 uM after 30 mins in presence of NADPH-regenerating system; format: ADME, Microsome; details: read-out: Stabilty
Method in brief: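 Mouse liver microsomes at 0.5 mg protein/mL in 100 mM PBS, pH 7.4. Reaction started with NADPH-regenerating solution (1.3 mM NADP+, 3.3 mM glucose-6-phosphate, 0.4 U/mL G6PDH, 3.3 mM MgCl2). Incubated 30 min at 37 °C, stopped with ice-cold acetonitrile, centrifuged. Percent remaining reported as mean ± SD, n = 3.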

[16] = molecular target: T1, Protein cereblon/Androgen receptor; experiment: Protac activity at CRBN/AR in human LNCaP cells assessed as AR degradation after 24 hrs by Western blotting analysis; format: cell-based; method in brief: as §1
Target sequence in this assay (P10275 whole entry): as the sequence (P10275 whole entry, looked up) above
Target sequence in this assay (Q96SW2 whole entry): as the sequence (Q96SW2 whole entry, looked up) above

VCaP [17] = experiment: Antitumor activity against human VCaP cells xenografted in SCID mouse assessed as reduction in tumor growth at 30 mg/kg, ip administered once daily for 10 days and measured every 1 to 3 days post treatment by caliper method; format: functional, organism-based; details: time 10.0 day
Method in brief: (§4)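 Male SCID mice (C.B-17/IcrCrj-scid) implanted subcutaneously in the right flank with 1.5×10⁷ VCaP cells mixed 1:1 with Matrigel. At about 130 mm³, mice dosed IP once daily for 10 days, vehicle 20% PEG400 + 3% Tween 80 in PBS. Tumours measured by caliper, volume = length × width² × 0.5. Body weight tracked alongside; Mann-Whitney U test, α = 0.01.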

[18] = Tmax in ICR mouse at 30 mg/kg, po by LC-MS/MS analysis; format: ADME, organism-based; details: in vivo; method in brief: as §2
[19] = Cmax in ICR mouse at 30 mg/kg, po by LC-MS/MS analysis; format: ADME, organism-based; parameters: route oral, dose 30 mg/kg; details: in vivo; method in brief: as §2
[20] = molecular target: T1, Protein cereblon/Androgen receptor; experiment: Protac activity at CRBN/AR in human 22RV1 cells assessed as maximum degradation of AR-V7 splice variant at 10 uM by Western blotting analysis relative to control; format: cell-based; method in brief: as §1
LNCaP = experiment: Antiproliferative activity against human LNCaP cells assessed as reduction in cell viability after 6 days by CellTiter-Glo assay; format: functional; details: 144 h, time 6 day; method in brief: as §3
[21] = Half life in ICR mouse at 5 mg/kg, iv by LC-MS/MS analysis; format: ADME, organism-based; details: in vivo; method in brief: as §2
[22] = Toxicity in SCID mouse xenografted with human VCaP cells assessed as loss of body weight at 30 mg/kg, ip administered once daily for 10 days and measured every 1 to 3 days post treatment; format: organism-based; details: in vivo, 240 h, time 10 day; method in brief: as §4
[23] = molecular target: T1, Protein cereblon/Androgen receptor; experiment: Protac activity at CRBN/AR in human LNCaP cells assessed as AR degradation at 0.1 uM by western blotting analysis relative to control; format: cell-based; method in brief: as §1
[24] = Half life in ICR mouse at 30 mg/kg, po by LC-MS/MS analysis; format: ADME, organism-based; details: in vivo; for t1/2: 30 mg/kg; method in brief: as §2
[25] = molecular target: T1, Protein cereblon/Androgen receptor; experiment: Protac activity at CRBN/AR in human LNCaP cells assessed as AR degradation at 0.1 to 10 uM Western blotting analysis relative to control; format: cell-based; details: dose 0.1-10 µM; method in brief: as §1

| Structure (SMILES) | Activity [1] [%] | AUC(0-t) [5] [ng·h/mL] | AUCt [7] [ng·h/mL] | Cmax [9] [ng/mL] | AUC(0-t) [10] [ng·h/mL] | t1/2 [11] [h] | CC50 (VCaP [12]) [nM] | Activity [13] [%] | Tmax [14] [h] | remaining at 0.5 h, 1 µM [15] [%] | Tmax ([18]; ICR, read-out: Tmax) [h] | Cmax ([19]; ICR, read-out: Cmax) [ng/mL] | CC50 (LNCaP) [nM] | half-life [21] [h] | Activity [23] [%] | AUCt [5] [ng·h/mL] | t1/2 [24] [h] | Tmax ([18]; 30 mg/kg) [h] | Cmax [19] [ng/mL] | also measured |
| --- | --- | --- | --- | --- | --- | --- | --- | --- | --- | --- | --- | --- | --- | --- | --- | --- | --- | --- | --- | --- |
| CC1(C)[C@H](NC(=O)c2ccc(N3CCN(C4CC5(CCN(C(=O)C6CCN(c7ccc8nnn(C9CCC(=O)NC9=O)c(=O)c8c7)CC6)CC5)C4)CC3)cc2)C(C)(C)[C@H]1Oc1ccc(C#N)c(Cl)c1 (stereo partly drawn) | 95 | 530 | 1720 | 2780 | 20700 | 4.41 | 44 | 93 | 0.03 | 96 | 4 | 110 | 98 | 8.28 | 85 |  |  |  |  | Activity [2]: 80%; Activity [3]: 85%; Activity [4]: inactive; Activity [6]: inactive; Activity [8]: 93%; DC50 [16]: 12.5 nM; Activity (VCaP [17]): Active; Activity [20]: 34%; Activity [22]: Non-Toxic |
| CC1(C)[C@H](NC(=O)c2ccc(N3CCN(CC4CCN(C(=O)C5CN(c6ccc7nnn(C8CCC(=O)NC8=O)c(=O)c7c6)C5)CC4)CC3)cc2)C(C)(C)[C@H]1Oc1ccc(C#N)c(Cl)c1 (stereo partly drawn) | 83 |  | 24200 | 5540 | 24100 | 4.82 | 38 | 96 | 2 | 92.8 |  |  | 89 | 4.48 | 96 | 440 | 26.7 | 0.67 | 50 |  |
| CN1C(=O)CCC(n2nnc3ccc(N4CCC(C(=O)N5CCC6(CC5)CC(N5CCN(c7ccc(C(=O)N[C@H]8C(C)(C)[C@H](Oc9ccc(C#N)c(Cl)c9)C8(C)C)cc7)CC5)C6)CC4)cc3c2=O)C1=O (stereo partly drawn) |  |  |  |  |  |  |  |  |  |  |  |  |  |  |  |  |  |  |  | Activity [25]: inactive |
| CC1(C)[C@H](NC(=O)c2ccc(N3CCN(CCOC4CCN(c5ccc6nnn(C7CCC(=O)NC7=O)c(=O)c6c5)CC4)CC3)cc2)C(C)(C)[C@H]1Oc1ccc(C#N)c(Cl)c1 (stereo partly drawn) | 87 | 2840 | 10700 | 1780 | 14300 | 4.51 | 22 | 89 | 2 | 86.8 | 2 | 280 | 523 | 4.68 | 86 |  |  |  |  | half-life ([24]; ICR): 5.58 h |
| CC1(C)[C@H](NC(=O)c2ccc(N3CCN(CCOC4CCN(C(=O)C5CN(c6ccc7nnn(C8CCC(=O)NC8=O)c(=O)c7c6)C5)CC4)CC3)cc2)C(C)(C)[C@H]1Oc1ccc(C#N)c(Cl)c1 (stereo partly drawn) | 90 |  | 7490 | 2010 | 4490 | 4.24 | 57 | 86 | 1.67 | 92.6 |  |  | 762 | 4.35 | 82 | 150 | 19.7 | 0.7 | 20 |  |
